Results filed as inconclusive are left out.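 The calls were made as follows, unless noted: active = cell viability at or below a set limit in both duplicate runs, the limit being the all-compound median minus 4 SD (cut at about 23% in these data, passing the limit was not always enough); inconclusive = no clear call, values can overlap the other calls; inactive = the rest.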
How the values were obtained:
[1] = S. cerevisiae growth inhibition in permissive medium (OD615), pilot counter-assay for S. cerevisiae lifespan shortening project, permissive growth control (AID 705;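 active = growth inhibition above 25% in both replicates, a cutoff set 3 SD above the mean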); conditions: OD615, 24 h, at 10 µM, active compounds read high
Procedure, shortened: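 System: S. cerevisiae with engineered DeaD lifespan system / Measured by: absorbance (optical density) at 615 nm / Read-out: reduction in yeast growth (OD615) / Times: 4 h cell pre-growth, 24 h exposure at 30 °C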

[2] = S. cerevisiae growth inhibition in restrictive medium, OD615, pilot screen, restrictive growth control, yeast lifespan reduction project (AID 706;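 active = growth inhibition above a set limit, 3 SD over mean compound inhibition, in both replicates, cut at about 43% in these data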;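 also: modified DeaD lifespan yeast strain shifted to restrictive glucose medium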); conditions: OD615, 48 h, at 10 µM, active compounds read high
Procedure, shortened: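 System: Engineered S. cerevisiae DeaD strain | Buffer or medium: Glucose-based CSMM-D restrictive medium | Schedule: 4 h pre-incubation, 48 h exposure at 30 °C | Technique: Optical density at 615 nm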

[3] = doxorubicin toxicity protection in MRP-1 cells – H69AR cells, CellTiter-Glo, duplicate, MRP-1 activator project, pilot screen (AID 807;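 active = viability increase at or above a cutoff of the median across tested compounds plus 3 SD, cut at about 8.5% in these data, passing the limit was not always enough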;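 also: compound pretreatment 18-22 h then 72 h combined with doxorubicin; 0% = doxorubicin alone and 100% = vehicle without doxorubicin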); conditions: H69AR viability with doxorubicin, CellTiter-Glo luminescence; at 10 µM; active compounds read high
[4] = viability of HCT116 without oncogenic beta-catenin – human colon tumor cells, pilot screen (AID 823); conditions: HCT116 beta-catenin knockout viability, CellTiter-Glo, 60 h; at 10 µM; active compounds read low;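 also: 0% = wells killed by 20 µM Hyamine and 100% = untreated DMSO cell wells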
[5] = viability of PTEN-null HCT116 cells – cell-based, HCT116 clonal line, CellTiter-Glo, pilot screen (AID 824;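 active = viability at or below 27.92% in each of two runs, the all-compound median minus 4 SD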;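 also: 0% = 20 µM Hyamine control and 100% = vehicle cell control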); conditions: HCT116 PTEN-deleted viability, 60 h, at 10 µM, active compounds read low
[6] = RAM pathway blockade in budding yeast – dse1pr::URA3 reporter, 5-FOA selection, pilot screen (AID 869;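 active = inhibition over a set limit, the all-compound mean plus 3 SD, in both replicate runs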;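 also: 0% = DMSO wells with no growth and 100% = 10 µM 1-NA-PP1 with full growth; RAM network block rescues cells from 5-FOA so hits raise OD615 growth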); conditions: S. cerevisiae dse1pr::URA3 5-FOA growth, OD615, 2 d; at 10 µM; active compounds read high; strain carries analog-sensitive mutant Cbk1 kinase
[7] = RAM signaling pathway blockade in yeast – S. cerevisiae, Pdr1DBD-CYC8 efflux-inhibited sensitized strain, primary screen (AID 1298;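 active = RAM network inhibition above 8.4% in each of two replicates, 3 SD over the compound average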;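 also: 0% = DMSO untreated cells without growth and 100% = 10 µM 1-NA-PP1 full growth; higher means more yeast growth rescued from 5-FOA killing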); conditions: S. cerevisiae cbk1-as DSE1-URA3 strain, 5-FOA growth OD615, 2 d; at 50 µM; active compounds read high

CCc1ccc(C2N(c3ccc(OC)cc3)C(=O)C3CCCN32)cc1 (configuration not stated)
inactive: growth inhibition [1] 2.83% | growth inhibition [2] -2.37% | viability increase [3] -1.6% | viability [4] 95.3% | viability [5] 101% | inhibition [6] 0.83% | RAM network inhibition [7] 0.23%

COc1ccc(NC(=O)N(CCCN2CCOCC2)Cc2cccnc2)c(OC)c1
inactive: growth inhibition [1] -7.71% | growth inhibition [2] -3.92% | viability increase [3] -1.79% | viability [4] 100% | viability [5] 103% | inhibition [6] 1.03% | RAM network inhibition [7] 1.81%

C=CCOC(=O)C1=C(C)NC(C)=C(C(=O)OCC=C)C1c1ccc(O)cc1
inactive: growth inhibition [1] -6.92% | growth inhibition [2] -8.46% | viability increase [3] -4.51% | viability [4] 78.1% | viability [5] 71% | inhibition [6] 0.035% | RAM network inhibition [7] 2.05%

O=C(c1cc(F)c(F)cc1Cl)N1CCCCC1
inactive: growth inhibition [1] -2.35% | growth inhibition [2] 1.34% | viability increase [3] -1.35% | viability [4] 92.1% | viability [5] 90.6% | inhibition [6] 2.08% | RAM network inhibition [7] 2.31%

c1ccc(C(Cc2nc(-c3cccnc3)no2)c2ccccc2)cc1
inactive: growth inhibition [1] -8.42% | growth inhibition [2] -4.57% | viability increase [3] 0.35% | viability [4] 90.8% | viability [5] 88.2% | inhibition [6] 1.46% | RAM network inhibition [7] 7.55%

COCCCN(C(=O)Nc1ccc(C)c(C)c1)C(C)c1ccccn1 (configuration not stated)
inactive: growth inhibition [1] 2.01% | growth inhibition [2] 11.8% | viability increase [3] -1.65% | viability [4] 102% | viability [5] 89.8% | inhibition [6] 2.15% | RAM network inhibition [7] 5.96%

CCCNc1nc2c(c(=O)[nH]c(=O)n2C)n1Cc1cccc(Br)c1
inactive: growth inhibition [1] -4.76% | growth inhibition [2] -9.2% | viability increase [3] -2.4% | viability [4] 97.8% | viability [5] 92.6% | inhibition [6] 3.46% | RAM network inhibition [7] 7.91%

Cc1cc(NC(=O)CC(CN(C)S(=O)(=O)c2ccccc2)c2ccccc2)no1 (configuration not stated)
inactive: growth inhibition [1] -7.79% | growth inhibition [2] -20.5% | viability increase [3] -4.04% | viability [4] 89.7% | viability [5] 81.3% | inhibition [6] 1.59% | RAM network inhibition [7] 3.14%

COc1ccc(NS(=O)(=O)c2ccc3c(c2)oc(=O)n3C)c(OC)c1
inactive: growth inhibition [1] -16.1% | growth inhibition [2] -28.2% | viability increase [3] 0.13% | viability [4] 104% | viability [5] 91.5% | inhibition [6] 1.07% | RAM network inhibition [7] 9.99%

CCOc1ccc(N(CC(=O)Nc2ccc(OC)cc2)S(=O)(=O)c2c(C)noc2C)cc1
inactive: growth inhibition [1] -8.01% | growth inhibition [2] -2.61% | viability increase [3] -3.3% | viability [4] 83.5% | viability [5] 73.9% | inhibition [6] 3.53% | RAM network inhibition [7] 4.12%

O=C(NCCN1C(=O)C2C3C=CC(C3)C2C1=O)Nc1ccccc1O (configuration not stated)
inactive: growth inhibition [1] -6.45% | growth inhibition [2] -1.21% | viability increase [3] -1.45% | viability [4] 106% | viability [5] 106% | inhibition [6] 1.5% | RAM network inhibition [7] 4.02%

CCOC(=O)c1cc2c(=O)n3cccc(C)c3nc2n(CCCOC)c1=NC(=O)c1cccnc1
inactive: growth inhibition [1] -11.3% | growth inhibition [2] -9.9% | viability increase [3] -4.94% | viability [4] 92.5% | viability [5] 92.2% | inhibition [6] 0.515% | RAM network inhibition [7] 6.01%

Cc1nc2ccccc2c2oc(C(=O)N3CCN(C4CCCCC4)CC3)cc12
inactive: growth inhibition [1] 7.91% | growth inhibition [2] 8.38% | viability increase [3] -3.69% | viability [4] 44.1% | viability [5] 57.5% | inhibition [6] 0.555% | RAM network inhibition [7] 3.92%

CCCN1CCN(C(=O)C2CCN(S(=O)(=O)c3ccc4c(c3)oc(=O)n4C)CC2)CC1
inactive: growth inhibition [1] -6.11% | growth inhibition [2] -13.9% | viability increase [3] -0.29% | viability [4] 108% | viability [5] 98.5% | inhibition [6] 3.06% | RAM network inhibition [7] -1.87%

CC1CCCCN1c1nnc(NC(=O)Cn2c(=O)oc3ccccc32)s1 (configuration not stated)
inactive: growth inhibition [1] -4.21% | growth inhibition [2] -14.8% | viability increase [3] -1.54% | viability [4] 110% | viability [5] 97.8% | inhibition [6] -0.575% | RAM network inhibition [7] 4.48%

CC(C)C(NS(=O)(=O)c1ccc2c3c(cccc13)C(=O)N2)C(=O)O (configuration not stated)
inactive: growth inhibition [1] -4.62% | growth inhibition [2] -4.4% | viability increase [3] -0.28% | viability [4] 97% | viability [5] 93.6% | inhibition [6] 1.71% | RAM network inhibition [7] 3.8%

CCCn1c(CN(Cc2ccccc2)Cc2ccccc2)nc2c1c(=O)n(C)c(=O)n2C
inactive: growth inhibition [1] -1.94% | growth inhibition [2] -8.84% | viability increase [3] 0.21% | viability [4] 69.2% | viability [5] 59.7% | inhibition [6] 1.22% | RAM network inhibition [7] 8.87%

O=C(c1cc(-c2cccs2)on1)N1CCCc2ccccc21
inactive: growth inhibition [1] -2.66% | growth inhibition [2] -4.53% | viability increase [3] -3.09% | viability [4] 103% | viability [5] 103% | inhibition [6] 2.58% | RAM network inhibition [7] -0.52%

Cn1c(Cn2c(=O)sc3ccccc32)nnc1SCC(=O)NC1CCCCC1
inactive: growth inhibition [1] -17% | growth inhibition [2] -24.8% | viability increase [3] -0.4% | viability [4] 97.6% | viability [5] 98% | inhibition [6] 0.415% | RAM network inhibition [7] 1.06%

Cc1ccccc1-n1c(=O)cc(N2CCCCCC2)[nH]c1=O
inactive: growth inhibition [1] -4.08% | growth inhibition [2] -0.93% | viability increase [3] -2.23% | viability [4] 99.9% | viability [5] 98.1% | inhibition [6] 2.07% | RAM network inhibition [7] 6.58%

COc1cc2c(cc1OC)CN(S(C)(=O)=O)CC2
inactive: growth inhibition [1] -0.905% | growth inhibition [2] -20.7% | viability increase [3] -2.27% | viability [4] 110% | viability [5] 94.7% | inhibition [6] 1.33% | RAM network inhibition [7] 1.26%

CSCC[C@@H](C(=O)O)N1Cc2ccccc2C1=O
inactive: growth inhibition [1] 7.93% | growth inhibition [2] 6.17% | viability increase [3] 0% | viability [4] 105% | viability [5] 103% | inhibition [6] 1.69% | RAM network inhibition [7] -0.16%

Cc1cc(C)c(NC(=O)C(C)(C)C)c(Cl)c1
inactive: growth inhibition [1] -6.4% | growth inhibition [2] 6.2% | viability increase [3] -0.89% | viability [4] 89.8% | viability [5] 86.2% | inhibition [6] 1.72% | RAM network inhibition [7] 1.23%

CN1CCN(Cc2c(O)ccc3c(=O)c(Oc4ccccc4Cl)c(C(F)(F)F)oc23)CC1
inactive: growth inhibition [1] -4.67% | growth inhibition [2] 12.6% | viability increase [3] -0.67% | viability [4] 98% | viability [5] 96.7% | inhibition [6] 0.13% | RAM network inhibition [7] 1.25%

O=C(Nc1nc2ccccc2n1CCN1CCCC1)c1ccc(Cl)cc1
inactive: growth inhibition [1] -9.21% | growth inhibition [2] -13.3% | viability increase [3] -7.07% | viability [4] 59.9% | viability [5] 65.7% | inhibition [6] -0.07% | RAM network inhibition [7] 4.6%

CCOc1cc(C2NC(=O)NC(O)(C(F)(F)F)C2C(=O)c2ccc(Cl)cc2)ccc1O (configuration not stated)
inactive: growth inhibition [1] -3.6% | growth inhibition [2] -4.53% | viability increase [3] -1.34% | viability [4] 86.7% | viability [5] 94.3% | inhibition [6] 1.62% | RAM network inhibition [7] -0.26%

O=C(Nc1c(C(=O)N2CCCCC2)cnn1-c1ccccc1)c1ccccc1
inactive: growth inhibition [1] -13.8% | growth inhibition [2] -4.25% | viability increase [3] -1.28% | viability [4] 105% | viability [5] 92% | inhibition [6] 1.99% | RAM network inhibition [7] 2.44%

CCN1CCN(CCCNC(=O)c2ccc3c(c2)NC(=O)c2ccccc2S3)CC1
inactive: growth inhibition [1] -15.9% | growth inhibition [2] -14.5% | viability increase [3] -2.37% | viability [4] 90.6% | viability [5] 95.4% | inhibition [6] 0.905% | RAM network inhibition [7] 5.84%

O=C1CC(c2ccccc2)C(C(=O)O)N1 (configuration not stated)
inactive: growth inhibition [1] -0.84% | growth inhibition [2] -18.1% | viability increase [3] 1.77% | viability [4] 99.2% | viability [5] 102% | inhibition [6] 2.74% | RAM network inhibition [7] 0.37%

CC1(C)CC(=O)c2cc(C(=O)N3CCN(CCO)CC3)c(=O)n(-c3ccc(Cl)cc3)c2C1
inactive: growth inhibition [1] -6.56% | growth inhibition [2] -25.4% | viability increase [3] -0.93% | viability [4] 103% | viability [5] 100% | inhibition [6] 1.81% | RAM network inhibition [7] 3.06%

Cc1c(N=c2c(=O)c3ccccc3c2=O)c(=O)n(-c2ccccc2)n1C
inactive: growth inhibition [1] -15.7% | growth inhibition [2] -8.74% | viability increase [3] -4.43% | viability [4] 95.2% | viability [5] 95.3% | inhibition [6] 4.17% | RAM network inhibition [7] 3.66%

CCc1cccc(Nc2cc(C)nc3ncnn23)c1
inactive: growth inhibition [1] -5.35% | growth inhibition [2] -1.55% | viability increase [3] -0.66% | viability [4] 99.8% | viability [5] 93% | inhibition [6] 0.465% | RAM network inhibition [7] 6.68%

COCCN(CCOC)Cc1c(O)ccc2c3c(c(=O)oc12)CCC3
inactive: growth inhibition [1] -1.66% | growth inhibition [2] 7.01% | viability increase [3] -1.42% | viability [4] 99.9% | viability [5] 102% | inhibition [6] -0.65% | RAM network inhibition [7] -0.97%

CN(C)S(=O)(=O)c1ccc(C(=O)Nc2ccccn2)cc1
inactive: growth inhibition [1] -10.3% | growth inhibition [2] -19.3% | viability increase [3] -0.7% | viability [4] 96.6% | viability [5] 89.2% | inhibition [6] 1.31% | RAM network inhibition [7] -1.36%

COc1cccc(C2NC(CCSC)(C(=O)O)C3C(=O)N(C(C)C)C(=O)C23)c1O (configuration not stated)
inactive: growth inhibition [1] -1.2% | growth inhibition [2] 8% | viability increase [3] 0.13% | viability [4] 95% | viability [5] 97.2% | inhibition [6] 1.93% | RAM network inhibition [7] -1.51%

CCC(C)NC(=O)C1CN(S(=O)(=O)c2ccccc2)CCN1S(=O)(=O)c1ccccc1 (configuration not stated)
inactive: growth inhibition [1] 10.9% | growth inhibition [2] -6.21% | viability increase [3] -2.53% | viability [4] 97.3% | viability [5] 92.9% | inhibition [6] 0.14% | RAM network inhibition [7] 0.57%

— PubChem BioAssay
